{"source": "the RNAGym collection of RNA variant scans (doi:10.1126/science.aae0568)", "parents": {"B1": {"name": "tRNA (parent)", "chain": "GUUCCGUUGGCGUAAUGGUAACGCGUCUCCCUCCUAAGGAGAAGACUGCGGGUUCGAGUCCCGUACGGAACG"}}, "note": "Fewer inactive variants are shown than the library holds.", "data": [{"variants_of": "B1", "assay": "yeast fitness relative to wild type (ratio to wild type); higher = fitter; tRNA-Arg(CCU), competitive growth, 37 C, YPD", "method_in_brief": "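Amplicons of the tRNA-Arg(CCU) gene were sequenced, 100-nucleotide paired-end, from the start population and from each end population of a pooled yeast competition. The competition, in six parallel replicates, lasted 24 hours in YPD at 37°C. Fitness relative to wild type was calculated from changes in genotype frequencies. Genotypes had to have ≥ 100 starting reads, and estimates < 0.5 were set to 0.5.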", "values": [{"variant": "GUUCCGUUGGCGUGAUGGUAACGCGUCUCCCUCCUAAGGAGAAGACUGCGGGUUCGAGUCCAGUACGGAACG", "yeast fitness": 0.533}, {"variant": "GUUCCGUUGGCGUGAUGGUAACGCGUCUCCCUCCUAAGGAGAAGACUGCGGGUUCGAGUACCGUACGGAACG", "yeast fitness": 0.523}, {"variant": "GUUCCGUUGGCGUGAUGGUAACGCGUCUCCCUCCUAAGGAGAAGACUGCGGGUUCGAGUGCCGUACGGAACG", "yeast fitness": 0.507}, {"variant": "GUUCCGUUGGCGUGAUGCUAACGCGUCUCCCUCCUAAGGAGAAGACUGCGGGUUCGAGUCCCGUACGGAACG", "yeast fitness": 0.559}, {"variant": "GUUCCGUUGGCGUGAUGGUAACGCGUCUCCCUCCUAAGGAGAAGACUGCGGGUUCGAGUCCCGUAGGGAACG", "yeast fitness": 0.761}, {"variant": "GUUCCGUUGGCGUGAUGCUAUCGCGUCUGCCUCCUAAGGAGAAGACUGCGGGUUCGAGUCCCGUAUGGAACG", "yeast fitness": "≤ 0.5"}, {"variant": "GUUCCGUUGGCGUGAUGCUAACGCGUCUGCCUCUUAAGGAGAAGCCUGCGGGUUCGAGUCCCGUACGGAACG", "yeast fitness": "≤ 0.5"}, {"variant": "GUUCCGUUGGCGUGAUAGUAACGCGUCUCCCUCCUAAGGAGAAGACUGCGGGUUCGAGUCCCGUACGGAACG", "yeast fitness": 0.735}, {"variant": "GUUCCGUUGGCGUGAUGCUAACGCGUCUCCCUCCUAAGGAGAAGACUGCCGGUUCGAGUCCCGUACGGAACG", "yeast fitness": "≤ 0.5"}, {"variant": "GUUCCGUUGGCGUGAUCGUAACGUGUCUCCCUCCUAAGGAGAAGACUGCGGGUUCGAGUCCCGUACGGUACG", "yeast fitness": "≤ 0.5"}, {"variant": "GUUCCGUUGGCGUGAUGGUAACGCGUCUCCCUCAUAACGAGAAGACUGCGGGUUCGAGUCCCGUACGGAACG", "yeast fitness": 0.676}, {"variant": "GUUCCGUUGGCGUGAUGGUAACGCGUCUCCCUCCUAAGGAGAAGACUGGGGGUUCGAGUCCCGUAUGGAACG", "yeast fitness": 0.526}, {"variant": "GUUCCGUUGGCGUGAUGGUAACCCGUAUCCCUCCUAAGGAGAAGACUGCGGGUUCGAGUCCCGUACGGAACG", "yeast fitness": "≤ 0.5"}, {"variant": "GUUCCGUUGGCGUGAUGGUAACACGUCUCCCUCCUAAGGUGCAGACUGCGGGUUCGACUCCCGUACGGAACG", "yeast fitness": "≤ 0.5"}, {"variant": "GUUCCGUUGGCGUGAUCGUAACGCGUCUCCCUCCUAAGGAGAAGACUGCGGGUUAGAGUCCCGUACGGAACG", "yeast fitness": "≤ 0.5"}, {"variant": "GUUCCGUUGGCGUGAUGGUAACGCGUCUCCCUCAUAAGGAGAAGACUGUGCGUUCGAGUCUCGUACGGAACG", "yeast fitness": "≤ 0.5"}, {"variant": "GUUCCGUUGGCGUGAUGGUAACCCGUCUACCUCCUAAGGAGAAGACUGCGGGUUCGAGUCCCGUACGGAACG", "yeast fitness": "≤ 0.5"}, {"variant": "GUUCCGUUGGCGUGAUGGUAACGCGUCUCCCUCCUAAGGAGAAGACUGUGGGUUCGAGUCCCGUACGGAACG", "yeast fitness": 0.908}, {"variant": "GUUCCGUUGGCGUGAUGGUAACGCGUCUCCCUCCUAAGGAGAAGACUGGGGGUUCGAGUCCCGUACGGAACG", "yeast fitness": 0.815}, {"variant": "GUUCCGUUGGCGUGAUCGUAACGUGUCUCCCUCCUAAGGAGAAGACUGUGGGUUCGAGUCCCGUACGGUACG", "yeast fitness": "≤ 0.5"}, {"variant": "GUUCCGUUGGCGUGAUGGUAACGCGUCUCCCUCCUAAGGAGAAGAAUGCGGGUUCGGGUCCCGUACGGAACG", "yeast fitness": 0.743}, {"variant": "GUUCCGUUGGCGUGAUGGUAACGCGUCUCCCUCCUAAGGAGAAGACUGGGGGUUCGGGUCCCGUACGGAACG", "yeast fitness": 0.557}, {"variant": "GUUCCGUUGGCGUGAUGGUAACGCGUCUCCCUCGUAAGGAGACGACUGCGGGUUCGAGUCCCGUACGGAACG", "yeast fitness": 0.591}, {"variant": "GUUCCGUUGGCGUGAUGGUAACGCGUCUCCCUCCUAAGGAGAAGACUGCGGGUUUGAGUCCCGUACGGAACG", "yeast fitness": 0.553}, {"variant": "GUUCCGUUGGCGUGAUGGUAACGCGUCUCCCUCCUAAGGAGAAGACUGCGGGUUAGAGUCCCGUACGGAACG", "yeast fitness": "≤ 0.5"}, {"variant": "GUUCCGUUGGCGUGAUGGUAACACGUCUCCCUCAUAAGGAGAAGACUGCGGGUUCGAGUCCCGUACGGAACG", "yeast fitness": "≤ 0.5"}, {"variant": "GUUCCGUUGGCGUGAUGGUAACGCGUCUCCCUCCUAAGGAGAAGACUGCGGGUUCGAGUCACGUACGGCACG", "yeast fitness": "≤ 0.5"}, {"variant": "GUUCCGUUGGCGUGAUGGUAACGCGUCUCCCUCAUAAGGAGAAGACUGCGGGUUCGAGUCCCGUACGGCACG", "yeast fitness": 0.605}, {"variant": "GUUCCGUUGGCGUGAUGGUAACGCGUCUCCCUCGUAAGGAGACGACUGCGGGUUCGAGUCCCGUGCGGAACG", "yeast fitness": 0.558}, {"variant": "GUUCCGUUGGCGUGAUGGUAACGCGUCUCCCUCAUAAGGAGAAGACUGCGGGUUCGAGUACCGUACGGAACG", "yeast fitness": "≤ 0.5"}, {"variant": "GUUCCGUUGGCGUGAUGAUAACGCGACUCCCUCCUAAGGAGAAGACUGCGGGUUCGAGUCCCGUACGGACCG", "yeast fitness": "≤ 0.5"}, {"variant": "GUUCCGUUGGCGUGAUGGUAACGCGUCUCCCUCCUAAGGAGAAGACUGCGGGUUCGAGUCUCGUACGGAUCG", "yeast fitness": 0.835}, {"variant": "GUUCCGUUGGCGUGAUGAUAACGCGACUCCCUCCUAAGGAGAAGACUGCGGGUUCGAGUCCCGUACGGAACG", "yeast fitness": "≤ 0.5"}, {"variant": "GUUCCGUUGGCGUGAUGGUAACGCGUCUCCCUCCUAAGGAGAAGACUGAGGGUUCGAGUCUGGUACGGAACG", "yeast fitness": "≤ 0.5"}, {"variant": "GUUCCGUUGGCGUGAUGAUAACGCGUCUCUCUCCUAAGGAGAAGACUGCGGGUUCGAGUCCCGUACGGAACG", "yeast fitness": 0.809}, {"variant": "GUUCCGUUGGCGUGAUGGUAACGCGUCUCCCUUCUAAAGAGAAGACUGCGGGUUUGAGUCCCGUACGGAACG", "yeast fitness": "≤ 0.5"}, {"variant": "GUUCCGUUGGCGUGAUGGUAACGCGUCUCCCUCCUAAGGAGAAGACUGCGGGUUCGAGUCCUGUACGCAACG", "yeast fitness": "≤ 0.5"}, {"variant": "GUUCCGUUGGCGUGAUGGUAACACGUCUCCCUCCCACGGAGAAGACUGCGGGUUCGAGUCCCGUACGGAACG", "yeast fitness": 0.5}]}]}
